Published values from different studies.
Protocols differ between the studies behind these lines.
Read-out: cell growth or viability

Cc1nc(C(CN)NC(=O)C(=O)Nc2ccc3c(c2)OCO3)sc1CO (centres unmarked) gave a CC50 of no less than 650 µM (MT2; MTS; 96 h).
CC[C@H](C)[C@H](NC(=O)OCC1c2ccccc2-c2ccccc21)C(=O)Sc1cccccc1=O has a CC50 of 42.6 µM (HepDES19; MTS; 72 h).
O=P(O)(O)c1cc2c(O)c(c1)Cc1cc(P(=O)(O)O)cc(c1O)Cc1cc(P(=O)(O)O)cc(c1O)Cc1cc(P(=O)(O)O)cc(c1O)Cc1cc(P(=O)(O)O)cc(c1O)Cc1cc(P(=O)(O)O)cc(c1O)Cc1cc(P(=O)(O)O)cc(c1O)Cc1cc(P(=O)(O)O)cc(c1O)C2 gave a CC50 of 747 µM (HEK293; ATP luminescence; 24 h).
CC(C)c1cccc(=O)c(O)c1 gave a CC50 of 66.4 µM (HepDES19; MTS; 72 h).
O[C@@H](c1cc(C(F)(F)F)nc2c(C(F)(F)F)cccc12)[C@H]1CCCCN1 has a CC50 of 8.84 µM (HEK293; MTT; 24 h).
For N#Cc1cc(Cl)cc(Oc2ccc(Cl)cc2OCCn2cc(Cl)c(=O)[nH]c2=O)c1, the CC50 was 31 µM (MT2).
The CC50 of COC(=O)N[C@H](C(=O)N1CCC[C@H]1c1nc(-c2ccc(-c3ccc(-c4c[nH]c([C@@H]5CCCN5C(=O)[C@@H](NC(=O)OC)C(C)C)n4)cc3)cc2)c[nH]1)C(C)C is reported as 90 µM (MT2; 5 days).
For C=C(C)c1ccccc(=O)c1O, the CC50 was 53.5 µM (HepDES19; MTS; 72 h).
N=C(N)c1ccc(OCCCCCOc2ccc(C(=N)N)cc2)cc1 has a CC50 of 82.9 µM (HEK293; MTT; 24 h).
CC/C(=C(\c1ccccc1)c1ccc(OCCN(C)C)cc1)c1ccccc1 gave a CC50 of 9 µg/mL (HEK293; resazurin; 20 h).
The CC50 of CCOc1ccc(-c2nc(CNCCc3ccc(F)cc3)cs2)cc1 is reported as 39 µM (HEK293; MTT; 24 h).
The CC50 of CC1c2cc(c(O)c(O)c2O)C(C)c2cc(c(O)c(O)c2O)C(C)c2cc(c(O)c(O)c2O)C(C)c2cc1c(O)c(O)c2O (centres unmarked) is reported as 402 µM (HEK293; MTT; 24 h).
The CC50 of O=c1cccccc1Sc1cccccc1=O is reported as 20.8 µM (HepDES19; MTS; 72 h).
NCCN(C(=O)c1ccc(Cl)cc1Cl)c1ccc(OCc2ccc(Cl)cc2)cc1 gave a CC50 of 7.96 µM (HEK293; MTT; 24 h).
